ChEMBL document CHEMBL3774372, “Design, physico-chemical properties and biological evaluation of some new N-[(phenoxy)alkyl]- and N-{2-[2-(phenoxy)ethoxy]ethyl}aminoalkanols as anticonvulsant agents” (Bioorg Med Chem, 2016)
The source made the active and inactive calls.

Legend:
Mus musculus [1] = experiment: Anticonvulsant activity in mouse assessed as protection against 6 Hz psychomotor seizure at 50 mg/kg, ip after 1 hr; assay type: functional, organism-based
Procedure, shortened: (§1)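 Suspension in 0.5% methylcellulose given ip to mice; corneal stimulation with 0.2 ms monopolar rectangular pulses at 6 Hz for 3 s from a constant current device, mice restrained then released to observation cage. Protected if normal exploratory behaviour resumed within 10 s of stimulation. Scored as protected/tested, 4 mice per group.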

Mus musculus [2] = experiment: Anticonvulsant activity in mouse assessed as protection against 6 Hz psychomotor seizure at 50 mg/kg, ip after 2 hrs; assay type: functional, organism-based; procedure, shortened: as §1
Mus musculus [3] = experiment: Anticonvulsant activity in mouse assessed as protection against 6 Hz psychomotor seizure at 50 mg/kg, ip after 4 hrs; assay type: functional, organism-based; procedure, shortened: as §1
Mus musculus [4] = experiment: Neurotoxicity in mouse at 50 mg/kg, ip after 0.5 hrs by rotarod test; assay type: toxicity, organism-based; details: in vivo
Procedure, shortened: (§2)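 Mice were dosed ip with compound suspended in 0.5% methylcellulose. Rotarod: a 1 in. knurled rod turning at 6 rpm. Neurotoxicity was scored as failure to stay on the rod for at least 1 min in each of three trials. Results are given as the number of animals affected out of the number tested.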

Mus musculus [5] = experiment: Neurotoxicity in mouse at 50 mg/kg, ip after 1 hr by rotarod test; assay type: toxicity, organism-based; details: in vivo; procedure, shortened: as §2
Mus musculus [6] = experiment: Neurotoxicity in mouse at 50 mg/kg, ip after 2 hrs by rotarod test; assay type: toxicity, organism-based; details: in vivo; procedure, shortened: as §2
Mus musculus [7] = experiment: Neurotoxicity in mouse at 50 mg/kg, ip after 4 hrs by rotarod test; assay type: toxicity, organism-based; details: in vivo; procedure, shortened: as §2
Vibrio harveyi [8] = experiment: Mutagenicity in Vibrio harveyi BB7 assessed as number of colonies after 48 hrs (reference value: 13 to 14 no_unit); assay type: ADME, organism-based; details: in vivo
Procedure, shortened: (§3)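 Vibrio harveyi mutagenicity test: test compound was added to exponentially growing cultures (A600 = 0.1, 30 °C) and grown to OD600 0.3–0.4. Then 5 × 10^6 cells were plated on BOSS agar with neomycin (final 100 µg/mL) and incubated 48 h at 30 °C. Neomycin-resistant colonies were counted. Triplicate; controls were water, DMSO and NQNO 40 ng/mL.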

Vibrio harveyi [9] = experiment: Mutagenicity in Vibrio harveyi BB7X assessed as number of colonies after 48 hrs (reference value: 15 to 16 no_unit); assay type: ADME, organism-based; details: in vivo; procedure, shortened: as §3
Vibrio harveyi [10] = experiment: Mutagenicity in Vibrio harveyi BB7M assessed as number of colonies after 48 hrs (reference value: 13 to 14 no_unit); assay type: ADME, organism-based; details: in vivo; procedure, shortened: as §3
Vibrio harveyi [11] = experiment: Mutagenicity in Vibrio harveyi BB7XM assessed as number of colonies after 48 hrs (reference value: 14 no_unit); assay type: ADME, organism-based; details: in vivo; procedure, shortened: as §3
Vibrio harveyi [12] = experiment: Antimutagenic activity against Vibrio harveyi BB7 assessed as inhibition of NQNO-induced mutagenicity after 48 hrs; assay type: functional
Procedure, shortened: (§4)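 V. harveyi cultures grown exponentially to A600 0.1 at 30 °C, exposed to test compound for 15 min, then to NQNO, and grown on to A600 0.3–0.4. 5 × 10⁶ cells plated on BOSS agar with neomycin (100, final). Neomycin-resistant colonies counted after 48 h at 30 °C. Result given as % inhibition of NQNO mutagenicity; three independent repeats.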

Vibrio harveyi [13] = experiment: Antimutagenic activity against Vibrio harveyi BB7X assessed as inhibition of NQNO-induced mutagenicity after 48 hrs; assay type: functional; procedure, shortened: as §4
Vibrio harveyi [14] = experiment: Antimutagenic activity against Vibrio harveyi BB7M assessed as inhibition of NQNO-induced mutagenicity after 48 hrs; assay type: functional; procedure, shortened: as §4
Vibrio harveyi [15] = experiment: Antimutagenic activity against Vibrio harveyi BB7XM assessed as inhibition of NQNO-induced mutagenicity after 48 hrs; assay type: functional; procedure, shortened: as §4
Mus musculus [16] = experiment: Anticonvulsant activity in mouse assessed as protection against maximal electric shock-induced seizures at 100 mg/kg, ip measured after […]; assay type: functional, organism-based
Mus musculus [17] = experiment: Anticonvulsant activity in mouse assessed as protection against maximal electric shock-induced seizures at 30 mg/kg, ip measured after 0.5 hrs; assay type: functional, organism-based
Procedure, shortened: (§5)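 Mice dosed ip with suspension in 0.5% methylcellulose; maximal electroshock applied at the listed time after dosing. Protection = abolition of hindlimb tonic extension component of seizure; reported as animals protected/animals tested.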

Mus musculus [18] = experiment: Anticonvulsant activity in mouse assessed as protection against maximal electric shock-induced seizures at 30 mg/kg, ip measured after 4 hrs; assay type: functional, organism-based; procedure, shortened: as §5
Mus musculus [19] = experiment: Anticonvulsant activity in mouse assessed as protection against maximal electric shock-induced seizures at 100 mg/kg, ip measured after 0.5 hrs; assay type: functional, organism-based; procedure, shortened: as §5
Mus musculus [20] = experiment: Anticonvulsant activity in mouse assessed as protection against maximal electric shock-induced seizures at 100 mg/kg, ip measured after 1 hr; assay type: functional, organism-based; procedure, shortened: as §5
Mus musculus [21] = experiment: Anticonvulsant activity in mouse assessed as protection against maximal electric shock-induced seizures at 100 mg/kg, ip measured after 4 hrs; assay type: functional, organism-based; procedure, shortened: as §5
Mus musculus [22] = experiment: Anticonvulsant activity in mouse assessed as protection against maximal electric shock-induced seizures at 300 mg/kg, ip measured after 0.5 hrs; assay type: functional, organism-based; procedure, shortened: as §5
Mus musculus [23] = experiment: Anticonvulsant activity in mouse assessed as protection against maximal electric shock-induced seizures at 300 mg/kg, ip measured after 4 hrs; assay type: functional, organism-based; procedure, shortened: as §5
Mus musculus [24] = experiment: Anticonvulsant activity in mouse assessed as protection against subcutaneous pentylenetetrazol-induced seizures at 30 mg/kg, ip measured after 0.5 hrs; assay type: functional, organism-based
Procedure, shortened: (§6)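 Mice dosed ip as 0.5% methylcellulose suspension; pentylenetetrazole 85 mg/kg in 0.9% NaCl injected subcutaneously into posterior midline, animals watched at least 30 min. Protection = no threshold seizure (single clonic spasm episode lasting ≥5 s); scored protected/tested.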

Mus musculus [25] = experiment: Anticonvulsant activity in mouse assessed as protection against subcutaneous pentylenetetrazol-induced seizures at 100 mg/kg, ip measured after 0.5 hrs; assay type: functional, organism-based; procedure, shortened: as §6
Mus musculus [26] = experiment: Anticonvulsant activity in mouse assessed as protection against subcutaneous pentylenetetrazol-induced seizures at 300 mg/kg, ip measured after 0.5 hrs; assay type: functional, organism-based; procedure, shortened: as §6
Mus musculus [27] = experiment: Anticonvulsant activity in mouse assessed as protection against subcutaneous pentylenetetrazol-induced seizures at 30 mg/kg, ip measured after 4 hrs; assay type: functional, organism-based; procedure, shortened: as §6
Mus musculus [28] = experiment: Anticonvulsant activity in mouse assessed as protection against subcutaneous pentylenetetrazol-induced seizures at 100 mg/kg, ip measured after 4 hrs; assay type: functional, organism-based; procedure, shortened: as §6
Mus musculus [29] = experiment: Anticonvulsant activity in mouse assessed as protection against subcutaneous pentylenetetrazol-induced seizures at 300 mg/kg, ip measured after 4 hrs; assay type: functional, organism-based; procedure, shortened: as §6
Mus musculus [30] = experiment: Neurotoxicity in mouse at 30 mg/kg, ip after […] by rotarod test; assay type: toxicity, organism-based; details: in vivo
Mus musculus [31] = experiment: Neurotoxicity in mouse at 100 mg/kg, ip after 1 hr by rotarod test; assay type: toxicity, organism-based; details: in vivo; procedure, shortened: as §2
Mus musculus [32] = experiment: Neurotoxicity in mouse at 300 mg/kg, ip after 0.5 hrs by rotarod test; assay type: toxicity, organism-based; details: in vivo; procedure, shortened: as §2
Mus musculus [33] = experiment: Neurotoxicity in mouse at 300 mg/kg, ip after 4 hrs by rotarod test; assay type: toxicity, organism-based; details: in vivo; procedure, shortened: as §2
Mus musculus [34] = experiment: Anticonvulsant activity in ip dosed mouse assessed as protection against maximal electric shock-induced seizures; assay type: functional, organism-based
Procedure, shortened: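 Compound suspended in 0.5% methylcellulose and given ip to mice; screening doses 30, 100 and 300 mg/kg, read at 0.25–4 h. Protection was defined as abolition of hindlimb tonic extension.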

Mus musculus [35] = experiment: Anticonvulsant activity in mouse assessed as protection against 6 Hz psychomotor seizure at 100 mg/kg, ip after 1 hr; assay type: functional, organism-based; procedure, shortened: as §1
Mus musculus [36] = experiment: Anticonvulsant activity in mouse assessed as protection against 6 Hz psychomotor seizure at 100 mg/kg, ip after 2 hrs; assay type: functional, organism-based; procedure, shortened: as §1
Mus musculus [37] = experiment: Neurotoxicity in mouse at 100 mg/kg, ip after 2 hrs by rotarod test; assay type: toxicity, organism-based; details: in vivo; procedure, shortened: as §2
Mus musculus [38] = experiment: Anticonvulsant activity in mouse assessed as protection against 6 Hz psychomotor seizure at 100 mg/kg, ip after 0.5 hrs; assay type: functional, organism-based; procedure, shortened: as §1
Mus musculus [39] = experiment: Anticonvulsant activity in mouse assessed as protection against 6 Hz psychomotor seizure at 100 mg/kg, ip after 4 hrs; assay type: functional, organism-based; procedure, shortened: as §1
Mus musculus [40] = experiment: Neurotoxicity in mouse at 100 mg/kg, ip after 4 hrs by rotarod test; assay type: toxicity, organism-based; details: in vivo; procedure, shortened: as §2
[41] = target: 5-hydroxytryptamine receptor 2C (Homo sapiens, UniProt P28335); experiment: Displacement of [3H][…] from human recombinant 5-HT2C receptor expressed in HEK293 cells; assay type: cell-based
5-hydroxytryptamine receptor 2C, sequence (P28335 whole entry): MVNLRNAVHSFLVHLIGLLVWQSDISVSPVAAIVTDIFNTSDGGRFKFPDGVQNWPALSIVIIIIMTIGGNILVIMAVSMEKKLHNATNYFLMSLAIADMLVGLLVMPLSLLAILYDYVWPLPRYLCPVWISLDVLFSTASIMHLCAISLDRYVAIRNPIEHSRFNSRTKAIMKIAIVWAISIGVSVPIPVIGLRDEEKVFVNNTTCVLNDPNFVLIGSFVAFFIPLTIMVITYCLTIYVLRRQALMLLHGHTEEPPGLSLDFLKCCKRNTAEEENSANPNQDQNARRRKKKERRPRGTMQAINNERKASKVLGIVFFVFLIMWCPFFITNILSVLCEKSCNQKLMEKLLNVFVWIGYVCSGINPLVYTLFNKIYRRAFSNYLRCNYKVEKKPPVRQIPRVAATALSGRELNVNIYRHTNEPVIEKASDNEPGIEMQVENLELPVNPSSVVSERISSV

With `Cc1cc(C)c(OCCOCCN[C@@H]2CCCC[C@H]2O)c(C)c1` (racemic) the Activity (Mus musculus [1]) was “inactive”, the Activity (Mus musculus [2]) was “inactive” and the Activity (Mus musculus [3]) was “inactive”. For the same compound, the Activity (Mus musculus [4]) was “Non-toxic”, the Activity (Mus musculus [5]) was “Non-toxic” and the Activity (Mus musculus [6]) was “Non-toxic”. For the same compound, the Activity (Mus musculus [7]) was “Non-toxic”, the Activity (Vibrio harveyi [8]) was 20 and the Activity (Vibrio harveyi [9]) was 15. The Activity (Vibrio harveyi [10]) was 10, the Activity (Vibrio harveyi [11]) was 26 and the “inhibition (INH)” value (Vibrio harveyi [12]) was 62%. For the same compound, the “inhibition (INH)” value (Vibrio harveyi [13]) was 0%, the “inhibition (INH)” value (Vibrio harveyi [14]) was 27% and the “inhibition (INH)” value (Vibrio harveyi [15]) was 0%.

`Cc1cccc(OCCCNCC(O)c2ccccc2)c1C` (stereo unspecified) was tested, and the Activity (Mus musculus [16]) was “inactive”, the Activity (Mus musculus [17]) was “inactive” and the Activity (Mus musculus [18]) was “inactive”. The Activity (Mus musculus [19]) was “inactive”, the Activity (Mus musculus [20]) was “inactive” and the Activity (Mus musculus [21]) was “inactive”. For the same compound, the Activity (Mus musculus [22]) was “Active”, the Activity (Mus musculus [23]) was “inactive” and the Activity (Mus musculus [24]) was “inactive”. The Activity (Mus musculus [25]) was “inactive”, the Activity (Mus musculus [26]) was “inactive” and the Activity (Mus musculus [27]) was “inactive”. The Activity (Mus musculus [28]) was “inactive”, the Activity (Mus musculus [29]) was “inactive” and the Activity (Mus musculus [30]) was “Toxic”. The Activity (Mus musculus [31]) was “Toxic”, the Activity (Mus musculus [32]) was “Toxic” and the Activity (Mus musculus [33]) was “Toxic”.

With `Cc1cccc(C)c1OCC(C)N` (stereo unspecified) [MEXILETINE] the EC50 (Mus musculus [34]) was 20 mg/kg.

With `Cc1ccc(OCCNC(C)CO)c(C)c1` (stereo unspecified) the Activity (Mus musculus [35]) was “inactive”, the Activity (Mus musculus [36]) was “inactive” and the Activity (Mus musculus [37]) was “Non-toxic”. The Activity (Mus musculus [38]) was “inactive”, the Activity (Mus musculus [39]) was “inactive” and the Activity (Mus musculus [40]) was “Non-toxic”.

In the case of `COc1cc(OC)c(C(=O)CCCCN2CCC3(CC2)NC(=O)NC3=O)cc1NS(=O)(=O)c1ccc(C(F)(F)F)cc1` [RS-102,221], the IC50 [41] is reported as 1.5 nM.
